ChEMBL document CHEMBL5344415, “Synthesis and Characterization of Phenylalanine Amides Active against Mycobacterium abscessus and Other Mycobacteria” (J Med Chem, 2023)
pEC50: −log10 of the molar value. ≈ marks a conversion by molar mass, not a printed value.

How the values were obtained:
[1] = tested on: Mycobacteroides abscessus; test: Antibacterial activity against Mycobacterium abscessus ATCC 19977 expressing tomato RFP assessed as bacterial growth inhibition incubated for 3 days in 7H9 medium by RFP fluorescence based broth microdilution method; format: functional; conditions: ATCC 19977, 72 h, time 3 day
Outline: (§1)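 Broth microdilution in 7H9 with 10 % ADS and 0.05 % Tween 80. Twofold nine-point dilution series. Inoculum 5 x 10⁵ cells/mL taken from a mid-log preculture. Incubation at 37 °C, 3 days for M. smegmatis and M. abscessus, 5 days for M. intracellulare. Read-out by RFP fluorescence (ex 544/em 590 nm). Controls were 1 % DMSO and 100 μM amikacin. MIC₉₀ from duplicates, averaged.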

[2] = tested on: Mycobacteroides abscessus; test: Antibacterial activity against Mycobacterium abscessus ATCC 19977 expressing tomato RFP assessed as bacterial growth inhibition incubated for 3 days in MHII medium by RFP fluorescence based broth microdilution method; format: functional; conditions: ATCC 19977, 72 h, time 3 day
Outline: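 Broth microdilution in MHII broth with 0.05 % Tween 80, against the RFP-expressing strain. Twofold nine-point dilution series. Inoculum 5 x 10⁵ cells/mL from a mid-log preculture. Incubated 3 days at 37 °C. Read-out by RFP fluorescence (ex 544/em 590 nm). Controls were 1 % DMSO and 100 μM amikacin. MIC₉₀ from duplicates, averaged.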

[3] = tested on: Mycobacterium intracellulare; test: Antibacterial activity against Mycobacterium intracellulare ATCC 35761 expressing tomato RFP assessed as bacterial growth inhibition incubated for 5 days in 7H9 medium by RFP fluorescence based broth microdilution method; format: functional; conditions: ATCC 35761, 120 h, time 5 day; outline: as §1
[4] = tested on: Mycobacteroides abscessus; test: Antibacterial activity against Mycobacterium abscessus Bamboo harboring inactive clarithromycin-sensitive erm41 C28 sequevar assessed as bacterial growth inhibition incubated for 3 days in 7H9 medium by optical density based method; format: functional; conditions: 72 h, time 3 day
[5] = tested on: Mycobacteroides abscessus; test: Antibacterial activity against Mycobacterium abscessus ATCC 19977 expressing tomato RFP infected in human THP-1 cells assessed as bacterial growth inhibition incubated for 4 days in RPMI medium by RFP fluorescence based assay; format: functional; conditions: ATCC 19977, 96 h, time 4 day
Outline: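 RFP M. abscessus washed, moved into RPMI, filtered through 5 µm and opsonised with 10 % human serum for 30 min. THP-1 cells infected at MOI 5:1 with PMA 40 ng/mL for 4 h at 37 °C, then washed. Infected cells (1x10⁵/well) given a ten-point twofold series. Incubated 4 days at 37 °C, 5 % CO₂. Cells PFA-fixed and DAPI-stained. RFP quantified by imaging. Controls were DMSO and 1.5 µM bedaquiline. Duplicate.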

[6] = tested on: Mycobacteroides abscessus; test: Bactericidal activity against Mycobacterium abscessus ATCC 19977 assessed as reduction in viable bacteria at 3.13 uM incubated for 4 days by microplate dilution assay relative to control; format: functional; conditions: time 4 day
Outline: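 After 4 days in the microplate dilution assay, 10 µl samples (undiluted or 1:100) were plated on 7H10 with glycerol, ADS and 400 µg/mL hygromycin. Colonies counted after 4 days at 37 °C. Done in triplicate. CFU/mL compared with the inoculum counted before incubation.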

[7] = tested on: Mycobacteroides abscessus; test: Bactericidal activity against Mycobacterium abscessus ATCC 19977 assessed as reduction in viable bacteria at 6.25 uM incubated for 4 days by microplate dilution assay relative to control; format: functional; conditions: time 4 day
[8] = tested on: Mycobacteroides abscessus; test: Antibacterial activity against MMV688845-resistant Mycobacterium abscessus Bamboo 845R-2.1 harboring rpoB/beta subunit P473L mutation assessed as bacterial growth inhibition incubated for 3 days by optical density based analysis; format: functional; conditions: Bamboo 845R-2.1, 72 h, time 3 day
Outline: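 Tenfold-point twofold dilution series in 7H9, final DMSO 1 %. Final ranges typically 50–0.098 or 6.25–0.012 μM. Mid-log culture added to an initial OD₆₀₀ of 0.05 (5*10⁶ CFU/mL). Incubated 3 days at 37 °C with shaking at 110 rpm. Growth taken as OD₆₀₀ on day 3 minus day 0, as % of drug-free wells. MIC₉₀ read visually from the curves. Clarithromycin as control. Two biological replicates, averaged.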

A-375 = test: Cytotoxicity against human A-375 cells assessed as reduction in cell viability incubated for 72 hrs by SRB assay; format: toxicity, cell-based
HT-29 = test: Cytotoxicity against human HT-29 cells assessed as reduction in cell viability incubated for 72 hrs by SRB assay; format: toxicity, cell-based
MCF7 = test: Cytotoxicity against human MCF7 cells assessed as reduction in cell viability incubated for 72 hrs by SRB assay; format: toxicity, cell-based
A2780 = test: Cytotoxicity against human A2780 cells assessed as reduction in cell viability incubated for 72 hrs by SRB assay; format: toxicity, cell-based
[9] = (§2) Cytotoxicity against mouse NIH3T3 cells assessed as reduction in cell viability incubated for 72 hrs by SRB assay; format: toxicity, cell-based; conditions: mouse, NIH3T3 cells
HeLa = test: Cytotoxicity against human HeLa cells assessed as reduction in cell viability incubated for 72 hrs by SRB assay; format: toxicity, cell-based
HEK293 = test: Cytotoxicity against HEK293 cells assessed as reduction in cell viability incubated for 72 hrs by SRB assay; format: toxicity, cell-based, Homo sapiens
[10] = Kinetic solubility of compound in PBS at 0.78 to 500 uM measured immediately by nephelometric method; format: physicochemical; conditions: buffer, dose 0.78-500 µM
Outline: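 DMSO stocks prediluted in DMSO, then diluted 1:50 into PBS (2 % DMSO final) and read immediately by nephelometry at 0.78–500 μM; blank-corrected data fitted by segmental regression; quadruplicates from one stock.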

[11] = tested on: Mycolicibacterium smegmatis; test: Antibacterial activity against Mycobacterium smegmatis mc2 155 expressing tomato RFP assessed as bacterial growth inhibition incubated for 3 days in 7H9 medium by RFP fluorescence based broth microdilution method; format: functional; conditions: mc2 155, 72 h, time 3 day; outline: as §1
[12] = tested on: Mycobacterium tuberculosis; test: Antibacterial activity against Mycobacterium tuberculosis H37Rv ATCC 27294 assessed as bacterial growth inhibition incubated for 7 days in 7H9 medium by optical density based microplate reader analysis; format: functional; conditions: H37Rv ATCC 27294, 168 h, time 7 day
Outline: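 Compounds serially diluted in flat-bottom 96-well plates. Mid-log culture mixed in to a final OD₆₀₀ of 0.05. Sealed plates incubated in humidified boxes at 37 °C for 7 days with shaking at 80 rpm. Turbidity read at 600 nm. MIC₉₀ taken from dose–response curves. Two biological replicates, averaged.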

NIH3T3 = test: as §2; format: toxicity, cell-based; conditions: nih3t3
[13] = Stability in human plasma at 1 uM measured over 120 mins by HPLC-MS/MS analysis; format: ADME, cell-free; conditions: 2 h
[14] = Stability in mouse plasma at 1 uM measured over 120 mins by HPLC-MS/MS analysis; format: ADME, cell-free; conditions: 2 h
[15] = Metabolic stability in pooled human liver microsomes assessed as half life at 2 uM measured over 40 mins in presence of NADPH-cofactor system by HPLC-MS/MS analysis; format: ADME, Microsome
Outline: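 Pooled mixed-gender human liver microsomes at 0.42 mg protein/mL in 100 mM phosphate pH 7.4 with MgCl₂ and an NADPH-regenerating system. Test compound 2 μM, 1.6 % solvent, at 37 °C. Five time points over 40 min, stopped with acetonitrile, analysed by HPLC-MS/MS. t1/2 from the slope of ln(AUC) versus time. Controls lacked NADPH. Duplicates.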

SMILES	MIC90 [1]	MIC90 [2]	MIC90 [3]	MIC50 [4]	MIC90 [4]	MIC50 [5]	MIC90 [5]	Activity [6]	Activity [7]	MIC90 [8]	pEC50 (A-375)	pEC50 (HT-29)	pEC50 (MCF7)	pEC50 (A2780)	pEC50 (HeLa)	pEC50 (HEK293)	Kinetic_solubility [10]	MIC90 [11]	MIC90 [12]	pEC50 (NIH3T3)	further results
O=C(N[C@H](Cc1ccccc1)C(=O)Nc1ccccc1N1CC[S+]([O-])CC1)c1ccccc1F	6.25 µM (≈ 3 µg/mL)	3.13 µM (≈ 1.5 µg/mL)	0.1 µM (≈ 0.048 µg/mL)	0.4 µM (≈ 0.192 µg/mL)	2.1 µM (≈ 1.01 µg/mL)	0.78 µM (≈ 0.374 µg/mL)	12.5 µM (≈ 5.99 µg/mL)	81%	99%	100 µM (≈ 48 µg/mL)	< 4.52	< 4.52	< 4.52	< 4.52	< 4.52	< 4.52	431 µM	–	–	–	EC50 at 72 h [9]: > 30 µM
O=C(N[C@H](Cc1ccccc1)C(=O)Nc1cc(F)ccc1N1CCSCC1)c1ccccc1F	25 µM (≈ 12 µg/mL)	25 µM (≈ 12 µg/mL)	0.78 µM (≈ 0.376 µg/mL)	1.15 µM (≈ 0.554 µg/mL)	12 µM (≈ 5.78 µg/mL)	3.13 µM (≈ 1.51 µg/mL)	100 µM (≈ 48.2 µg/mL)	–	–	–	4.53	< 4.52	< 4.52	4.55	4.55	–	31 µM	6.25 µM (≈ 3.01 µg/mL)	1.56 µM (≈ 0.751 µg/mL)	4.55	–
O=C(N[C@H](Cc1ccccc1)C(=O)Nc1cc(F)ccc1N1CCS(=O)(=O)CC1)c1cccs1	6.25 µM (≈ 3.14 µg/mL)	3.13 µM (≈ 1.57 µg/mL)	0.2 µM (≈ 0.1 µg/mL)	0.43 µM (≈ 0.216 µg/mL)	6.5 µM (≈ 3.26 µg/mL)	0.39 µM (≈ 0.196 µg/mL)	3.13 µM (≈ 1.57 µg/mL)	–	–	–	< 4.52	< 4.52	4.63	4.62	< 4.52	< 4.52	70 µM	1.56 µM (≈ 0.783 µg/mL)	0.78 µM (≈ 0.391 µg/mL)	4.57	–
O=C(N[C@H](Cc1ccccc1)C(=O)Nc1ccccc1N1CCS(=O)(=O)CC1)c1ccccc1F	0.78 µM (≈ 0.387 µg/mL)	1.56 µM (≈ 0.773 µg/mL)	0.05 µM (≈ 0.0248 µg/mL)	0.23 µM (≈ 0.114 µg/mL)	4.3 µM (≈ 2.13 µg/mL)	0.39 µM (≈ 0.193 µg/mL)	6.25 µM (≈ 3.1 µg/mL)	95%	99%	42 µM (≈ 20.8 µg/mL)	< 4.52	< 4.52	< 4.52	< 4.52	< 4.52	–	64 µM	0.78 µM (≈ 0.387 µg/mL)	0.2 µM (≈ 0.0991 µg/mL)	–	Stability [13]: Stable; Stability [14]: Stable; t1/2 [15]: 1.5 min; EC50 at 72 h [9]: > 30 µM
O=C(N[C@H](Cc1ccccc1)C(=O)Nc1ccccc1N1CC[S+]([O-])CC1)c1cccs1	3.13 µM (≈ 1.46 µg/mL)	6.25 µM (≈ 2.92 µg/mL)	0.1 µM (≈ 0.0468 µg/mL)	0.33 µM (≈ 0.154 µg/mL)	2 µM (≈ 0.935 µg/mL)	3.13 µM (≈ 1.46 µg/mL)	25 µM (≈ 11.7 µg/mL)	58%	99%	> 100 µM	< 4.52	< 4.52	< 4.52	< 4.52	< 4.52	< 4.52	271 µM	1.56 µM (≈ 0.729 µg/mL)	0.4 µM (≈ 0.187 µg/mL)	–	EC50 at 72 h [9]: > 30 µM
O=C(N[C@H](Cc1ccccc1)C(=O)Nc1cc(F)ccc1N1CCS(=O)(=O)CC1)c1ccccc1F	3.13 µM (≈ 1.61 µg/mL)	3.13 µM (≈ 1.61 µg/mL)	0.1 µM (≈ 0.0514 µg/mL)	0.4 µM (≈ 0.205 µg/mL)	4.5 µM (≈ 2.31 µg/mL)	0.39 µM (≈ 0.2 µg/mL)	3.13 µM (≈ 1.61 µg/mL)	–	–	–	< 4.52	< 4.52	4.59	4.63	< 4.52	< 4.52	32 µM	1.56 µM (≈ 0.801 µg/mL)	0.78 µM (≈ 0.401 µg/mL)	4.62	–
O=C(N[C@H](Cc1cccs1)C(=O)Nc1ccccc1N1CCOCC1)c1cccs1	12.5 µM (≈ 5.52 µg/mL)	12.5 µM (≈ 5.52 µg/mL)	1.56 µM (≈ 0.689 µg/mL)	2.4 µM (≈ 1.06 µg/mL)	9 µM (≈ 3.97 µg/mL)	12.5 µM (≈ 5.52 µg/mL)	> 100 µM	–	–	–	< 4.52	4.53	< 4.52	4.53	< 4.52	–	41 µM	1.56 µM (≈ 0.689 µg/mL)	6.25 µM (≈ 2.76 µg/mL)	4.54	–
